From ChEMBL document CHEMBL1131610, “3-Deoxy-D-myo-inositol 1-phosphate, 1-phosphonate, and ether lipid analogues as inhibitors of phosphatidylinositol-3-kinase signaling and cancer cell growth” (J Med Chem, 1998) come the findings set out here.

One may read the IC50 as the midpoint of a concentration-inhibition curve. As a reminder, the T/C is the result in the treated group divided by that in the control group, in per cent.

One series relates to HT-29. As to the kind of experiment: Inhibition of HT-29 colon carcinoma cell proliferation after continuous 7-day exposure. It is filed as functional, cell-based. To be noted: Homo sapiens, HT-29, 168 h. In a few lines:
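HT-29 colon carcinoma cells were grown as colonies in soft agarose with continuous 7-day drug exposure, and inhibition of colony formation was scored.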

Series [1] concerns Mus musculus. Nature of the series: In vivo antitumor activity in mice implanted with human colon adenocarcinoma cells at a dose of 100 mg/kg (qd 4-7), injected intraperitoneally and evaluated for tumor volume on day 10. The conditions noted are these: route intraperitoneal. It is filed as functional. In a few lines:
(§1)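 scid mice were implanted subcutaneously with 10⁷ HT-29 human colon adenocarcinoma cells, 8 mice per group. Beginning 4 days after inoculation, each mouse got 4 daily intraperitoneal injections (days 4–7) of compound suspended in 3% EtOH, 3% Tween 20, 0.9% NaCl. Tumor volume was measured with calipers on day 10 and reported as mean with SE. T/C (%) is treated versus control volume, and significance was tested by Student's test.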

In series [2] the test system is Mus musculus. As to the kind of experiment: In vivo antitumor activity in mice implanted with human colon adenocarcinoma cells at a dose of 150 mg/kg (qd 4-7), injected intraperitoneally and evaluated for tumor volume on day 10. To be noted: route intraperitoneal. The format is functional. In a few lines:
as §1

Series [3] relates to Mus musculus. As to the kind of experiment: In vivo antitumor activity in mice implanted with human colon adenocarcinoma cells at a dose of 50 mg/kg (qd 4-7), injected intraperitoneally and evaluated for tumor volume on day 10. It is filed as functional. To be noted: route intraperitoneal. In a few lines:
as §1

Series [4] concerns Mus musculus. As to the kind of experiment: In vivo antitumor activity in mice implanted subcutaneously with 10^7 HT-29 human colon adenocarcinoma cells at a dose of 100 mg/kg (qd 4-7), injected intraperitoneally and evaluated for %T/C. The format is functional. The gist of the method:
as §1

Series [5] deals with Mus musculus. As to the kind of experiment: In vivo antitumor activity in mice implanted subcutaneously with 10^7 HT-29 human colon adenocarcinoma cells at a dose of 50 mg/kg (qd 4-7), injected intraperitoneally and evaluated for %T/C. The format is functional. The gist of the method:
as §1

In series [6] the test system is Mus musculus. Nature of the series: In vivo antitumor activity in mice implanted with human colon adenocarcinoma cells at a dose of 150 mg/kg (qd 4-7), injected intraperitoneally and evaluated for %T/C. The format is functional. To be noted: route intraperitoneal. In a few lines: as §1
A short description of series [7]: Inhibition of bovine brain Phosphatidylinositol 3-kinase. Also on record: species or system Bos taurus.
The test system of series [8] is Mus musculus. As to the kind of experiment: In vivo antitumor activity in mice implanted subcutaneously with HT-29 human colon adenocarcinoma cells at a dose of 250 mg/kg (qd 4-7), injected intraperitoneally and evaluated for %T/C. It is filed as functional. In a few lines: as §1
Series [9] deals with Mus musculus. Nature of the series: In vivo antitumor activity in mice implanted with human colon adenocarcinoma cells at a dose of 250 mg/kg (qd 4-7), injected intraperitoneally and evaluated for tumor volume on day 10. The format is functional. The conditions noted are these: route intraperitoneal. In a few lines: as §1
The nature of series [10]: In vivo antitumor activity in mice implanted with human colon adenocarcinoma cells at a dose of 500 mg/kg (qd 4-7), injected intraperitoneally and evaluated for tumor volume on day 10; Lethal. The format is organism-based. Also on record: dose 500 mg/kg, route intraperitoneal. To be noted: mouse, ip.
A short description of series [11]: Inhibition of bovine brain Phosphatidylinositol 3-kinase (inactive). Also on record: species or system Bos taurus.
The subject of series [12] is Phosphoinositide specific phospholipase C (Bos taurus). As to the kind of experiment: In vitro inhibitory activity against bovine Phosphoinositide specific phospholipase C (PI-PLC); N/A= not active, with <20% inhibition at 100 uM.

On to `CCCCCCCCCCCCCCCCCCOC[C@H](COP(=O)(O)O[C@H]1[C@@H](O)[C@@H](O)[C@H](O)C[C@H]1O)OC`, for which the IC50 in the series on HT-29 was found to be 2.1 µM; in series [7], 2.5 µM. The Tumor volume came to 0.32 cm*3 in the series with Mus musculus [1], 0.09 cm*3 with Mus musculus [2] and 0.28 cm*3 with Mus musculus [3]. Moreover, the results for the T/C with Mus musculus [4], with Mus musculus [5] and in the series with Mus musculus [6] were 118%, 103.7% and 33.3%, respectively.

Regarding `CCCCCCCCCCCCCCCC(=O)OC[C@H](COP(=O)(O)O[C@H]1[C@@H](O)[C@@H](O)[C@H](O)C[C@H]1O)OC(=O)CCCCCCCCCCCCCCC`, the IC50 with HT-29 was 35 µM; in series [7] it was over 250 µM. This compound displayed a T/C with Mus musculus [8] of 111.1%. Further, the values for the Tumor volume (in the series on Mus musculus [9]; in series [10]) were 0.3 cm*3 and “Lethal”, respectively.

Consider `CCCCCCCCCCCCCCCC(=O)OC[C@H](CCP(=O)(O)O[C@H]1[C@@H](O)[C@@H](O)[C@H](O)C[C@H]1O)OC(=O)CCCCCCCCCCCCCCC`, for which the IC50 in the series with HT-29 is 10 µM; in [11], “Not Active”; in series [12], “Not Active”.

Consider `CCCCCCCCCCCCCCCC(=O)OC[C@H](COP(=O)(O)O[C@@H]1[C@H](O)[C@@H](F)[C@@H](O)[C@H](O)[C@@H]1O)OC(=O)CCCCCCCCCCCCCCC`, for which the IC50 in the series on HT-29 worked out at 37 µM; in series [7], 30 µM.

Regarding `CCCCCCCCCCCCCCCCCCOC[C@H](CCP(=O)(O)O[C@H]1[C@@H](O)[C@@H](O)[C@H](O)C[C@H]1O)OC`, the concentration for half-maximal inhibition (IC50) was determined as 45 µM in the series on HT-29 and 5.3 µM in series [7].
